Shown are actives, neighbours in structure and some others; about 1.7% of the full set was active somewhere.
Myeloid diff 2 – myeloid differentiation induction. 1% of 360,000 active. calls only at 10 µM. ER-HoxA9 myeloid progenitors, lysozyme-GFP differentiation, flow cytometry;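 active = normalized GFP-positive differentiation at or above the plate's own cutoff, the solvent-only control mean plus 3 SD; inconclusive = no clear call, values can overlap the other calls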;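 also: cells exposed to compound for four days before flow analysis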
Vif inh – blocks HIV Vif function; HEK293T cells, Vif self-association by quenched fluorescence, imaging, 24 h; inhibition, % at 7.49 µM; 0.35% of 340,000 active; in the data active = inhibition above about 50%, passing the limit was not always enough; inconclusive = no clear call, values can overlap the other calls; inactive = below about 31%
DSG3 Ab inh – inhibitors of pemphigus antibody binding to human desmoglein-3 | P32926 | DSG3-coupled beads, scFv-anti-DSG3-GFP binding, flow cytometry; active compounds read low | binding (percent of control), % at 10 µM | 0.48% of 310,000 active | AID 588358;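 active = binding more than 3 SD below its plate's average and above zero; inconclusive = below that plate limit but binding exactly zero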;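 also: hits lower antibody fragment binding to DSG3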
T cell HTS – modulates CD8 T cell binding to vesicles; 2C CD8+ T cell-vesicle binding, flow cytometry; active compounds read low; response (vesicle binding), % at 7 µM; 0.068% of 330,000 active; AID 2052;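 active = response, share of CD8 T cells binding vesicles, and their 90th percentile fluorescence all below set limits, cut at about 80% in these data, passing the limit was not always enough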;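 also: values below 100% mean blocked vesicle binding to the CD8+ T cells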
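Test system: purified 2C TCR transgenic mouse naive CD8+ T cells. Probe or stimulus: QL9-peptide-loaded Drosophila micro-vesicles bearing Ld, ICAM-1 and B7-1. Incubation: binding step 1.5 h, 37 °C, antibody labelling 20 min, ice. Measured by: flow cytometry of vesicle-bound cells.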
Myeloid diff CP1 – compounds promoting myeloid differentiation. shares compounds with Myeloid diff 2. ER-HoxA9 myeloid progenitors, GFP/Mac1 double-positive flow. calls only. 2% of 2,300 active. AID 651706;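 active = share of green or green-and-red cells above 9 and 9% in run 1 or 4 and 3% in run 2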
GFP autofluor – counter-screen for myeloid differentiation promoters: compound fluorescence; shares compounds with Myeloid diff 2; ER-HoxA9 myeloid progenitors, no estrogen, GFP autofluorescence flow cytometry; vehicle wells 0%, positive control 100%; fluorescence response, % (no concentration beside the values); 7.4% of 2,300 active; AID 651707;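 active = over 5% cells positive for green fluorescent reporter, or over 2% positive for both it and APC stain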
A number is an active result; . = inactive; ? = inconclusive; / = no result shown; + = active, no number.

SMILES | Myeloid diff 2 | Vif inh | DSG3 Ab inh | T cell HTS | Myeloid diff CP1 | GFP autofluor
CCn1c(=O)c(C(=O)NCc2cccnc2)c(O)c2ccccc21 | . | . | / | . | . | .
Cc1ccc(NC(=S)N(CCCN2CCCC2)Cc2cccn2Cc2ccc(Cl)cc2)cc1Cl | + | . | . | . | . | .
O=C(NCCN1CCc2ccccc2C1)C1CCN(S(=O)(=O)N2CCC3(CC2)OCCO3)CC1 | . | . | . | . | / | /
CCCS(=O)(=O)NC(=O)C1(C)CCN(C(=O)c2ccccc2OC(F)(F)F)C1 (configuration not stated) | . | . | / | / | / | /
Cn1c(SCC(=O)c2ccccc2)nnc1C1CC1 | . | . | . | . | / | /
COCCCN(CC(=O)Nc1ccc(F)cc1)S(=O)(=O)c1cccs1 | . | . | / | . | / | /
Cc1ccc(OCCNC(=O)c2cc(C(=O)NCCOc3ccc(C)cc3)cc([N+](=O)[O-])c2)cc1 | . | . | . | . | / | /
COc1ccc(NC(=O)C2=C(C)NC(=O)NC2c2cccc(OC)c2OC)c(OC)c1 (configuration not stated) | . | . | . | . | / | /
Cc1ccc(Nc2c(-c3ccccn3)nc3cc(C)ccn23)cc1 | . | . | . | . | . | .
CCC(=O)N(CCC(c1ccc(C)cc1)c1ccco1)Cc1ccco1 (configuration not stated) | . | . | . | . | . | .
C=C(C)C(=O)OCC(O)COc1ccc(C(C)(C)c2ccc(OCC(O)COC(=O)C(=C)C)cc2)cc1 (configuration not stated) | . | . | / | . | / | /
COc1cc(/C=C2\SC(=Nc3ccc(O)cc3)NC2=O)cc(OC)c1OC | / | / | / | . | / | /
O=C(N/C=C/c1ccccc1)c1ccccc1 | . | / | . | . | / | /
O=C(Nc1ccc(F)cc1)c1cccc(N2C(=O)C3C4C=CC(C4)C3C2=O)c1 (configuration not stated) | + | . | . | . | . | .
COc1ccc(CNC(=O)c2cccc3c(-c4cccnc4)coc23)cc1OC | . | . | / | / | . | .
COc1ccc(-n2nnnc2SCC(=O)Nc2nnc(C)s2)cc1 | + | . | . | . | . | .
COc1ccc(N2C(=O)c3ccccc3NC(=O)C2C(=O)NCc2ccco2)cc1 (configuration not stated) | . | / | / | / | / | /
FC(F)(F)c1cccc(NC(=S)N(CCCN2CCCC2)Cc2cccn2Cc2ccc(Cl)cc2)c1 | + | . | . | . | . | 41
COc1ccc(NC(=O)CSc2nc(C3CC3)nc3ccccc23)c(OC)c1 | . | . | . | . | / | /
Nc1nc2cc(Cl)c(Br)cc2o1 | . | . | . | / | / | /
Cc1ccc(S(=O)(=O)N2CCC(C(=O)OCC(=O)NC(C)c3ccc(F)cc3)CC2)cc1C (configuration not stated) | . | ? | / | . | / | /
CNc1oc(/C=C/c2ccccc2)nc1C#N | . | . | / | . | / | /
COc1ccccc1C(CCNCc1ccc(N(C)C)cc1)c1ccc(OC(C)C)cc1 (configuration not stated) | . | . | . | . | . | .
COc1ccc(N2CCN(C(=O)c3ccc(C)c(Cl)c3)CC2)cc1 | . | . | / | . | . | .
C=CCNC(=S)N1CCC2CC1c1c(Cl)cccc12 (configuration not stated) | . | / | / | / | / | /
SMILES | Myeloid diff 2 | Vif inh | DSG3 Ab inh | T cell HTS | Myeloid diff CP1 | GFP autofluor
COc1ccc(C2=NOC(Cn3nc(-c4ccccc4)cc3C(=O)NCc3cccs3)C2)cc1 (configuration not stated) | . | . | . | . | . | .
CCOc1ccccc1N1CCN(CC(=O)Nc2ccnn2C2CCCC2)CC1 | . | . | . | . | / | /
Cc1ccc2nc(/C(C#N)=C/c3ccc(-c4ccccc4C(=O)O)o3)[nH]c2c1 | . | . | . | . | / | /
Cn1c(=O)c2c(nc(NCc3ccco3)n2C/C=C/c2ccccc2)n(C)c1=O | . | / | . | . | . | .
Cc1ccc(N2CC(C(=O)OCC(=O)Nc3c(C)cccc3C)CC2=O)cc1 (configuration not stated) | . | . | . | / | / | /
C=CC[N+]1(CC#Cc2ccccc2)CCCC1 | + | . | . | . | . | .
COC(=O)C/C=C/N(Cc1ccccc1OC)S(=O)(=O)CCl | . | . | . | / | / | /
CCN(CC)CCNC(=O)c1cn(C)c2ccc(S(=O)(=O)N(C)C3CCCCC3)cc2c1=O | . | . | . | . | . | .
CC(C)N1CC=C2C(C#N)=C(N)C(C#N)(C#N)C(c3ccccc3)C2C1 (configuration not stated) | . | . | / | . | / | /
Cc1ccc(S(=O)(=O)N2C[C@H]3C(=O)C[C@@H](c4ccccc4)N(S(=O)(=O)c4ccc(Br)cc4)[C@H]3C[C@H]2c2ccccc2)cc1 | + | / | / | / | . | .
O=C(O)CN1C(=O)/C(=C/c2ccc(SCc3ccccc3)o2)SC1=S | . | . | . | / | . | .
c1ccc(-[n+]2nc(Nc3cccc4ccccc34)sc2-c2c3ccccc3cc3ccccc23)cc1 | ? | . | . | . | / | /
COc1cc(NC(=O)c2cccc3c(-c4cnn(C)c4)coc23)cc(OC)c1OC | + | . | / | / | . | 26
O=C(/C=C/[C@H]1O[C@@H](n2ccc(=O)[nH]c2=O)[C@H](O)[C@@H]1O)N1CCN(CCc2ccccc2)CC1 | . | . | / | / | / | /
COc1ccc(F)cc1CSc1nnnn1-c1ccc(O)cc1 | . | . | . | . | / | /
O=C(O)c1ccc(-n2cccc2/C=C2/NC(=O)N(c3cccc(Cl)c3)C2=O)cc1 | + | . | . | / | . | .
N#Cc1nn(-c2ccccc2)nc1N1CCCCC1 | + | . | . | . | . | .
CC(C)[C@]1(c2ccc(Cl)cc2)ON(c2ccccc2C(F)(F)F)C1=O | / | / | / | . | / | /
COc1ccc(CCn2c(=S)[nH]c3cc(C(=O)NCc4ccco4)ccc3c2=O)cc1OC | . | . | . | . | . | .
COc1ccccc1-c1cc2nc(-c3ccccc3)cc(N3CCN(C(=O)c4ccco4)CC3)n2n1 | . | . | / | / | / | /
COc1ccc(C2C(=O)N(C3CCCCC3)CC(=O)N2Cc2ccc3c(c2)OCO3)cc1 (configuration not stated) | . | . | . | . | . | .
CCN(CC)c1ncnc2c1ncn2[C@H]1CN(C2CCCC2)C[C@@H](CO)O1 | . | . | / | / | / | /
CN(C(=O)COC(=O)c1ccc(S(=O)(=O)N2CCCCCC2)cc1)c1ccccc1 | . | . | . | / | / | /
COc1cccc(Nc2nc(C)cc(C)c2C#N)c1 | . | . | . | . | / | /
O=C(Nc1nc2c(s1)CN(Cc1ccccc1)CC2)C1CCCC1 | . | . | . | . | / | /
[N-]=[N+]=NC[C@H](Cc1ccccc1)N1CCN(Cc2ccccc2)CCC1=O | . | . | . | . | / | /
CCOC(=O)c1csc(NC(=O)CCS(=O)(=O)c2ccc(Cl)cc2)n1 | . | . | . | / | / | /
CCCCC(=O)OCC(=O)c1cc(C)n(-c2c(C)n(C)n(-c3ccccc3)c2=O)c1C | . | 50 | . | . | . | .
O=[N+]([O-])c1ccccc1/C=C/CN1CCCCC1 | . | . | . | / | . | .
O=C(Nc1ccncc1)c1ccc(Cl)c(S(=O)(=O)N2CCc3ccccc32)c1 | . | . | . | . | . | .

Assay outcomes as filed in PubChem.
